# Data taken from ChEMBL document CHEMBL2069190, “Identification of new γ-hydroxybutenolides that preferentially inhibit the activity of mPGES-1” (Bioorg Med Chem, 2012).
# Calls of active or inactive are those of the source. No cut-off for these calls is given here.
# Tests used:
# A549 [1] = test: Antiinflammatory activity in human A549 cells assessed as inhibition of IL-1beta-induced mPGES1 expression at 10 uM treated 30 mins prior to IL-1beta challenge measured after 48 hrs by Western blot analysis relative to control; type: functional, cell-based
# Summary of the method: (§1)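 A549 cells (DMEM high glucose, 10% heat-inactivated FCS, penicillin/streptomycin, 37 °C, 5% CO2) pre-incubated 30 min with compound or vehicle (DMSO, 0.3%), then IL-1b (2 ng/mL) added. After 48 h, cells lysed; mPGES-1 protein analysed by Western blot with b-actin as loading control. Bands semi-quantified by densitometry as % of uninhibited DMSO control, mean SD, n = 3.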
# Prostaglandin E synthase = biological target: T1, Prostaglandin E synthase (Homo sapiens, UniProt O14684); test: Inhibition of mPGES-1-mediated PGE2 formation in IL-1beta-stimulated human A549 cells preincubated for 10 mins measured after 1 min by RP-HPLC analysis; type: cell-based
# T1 sequence (O14684 whole entry): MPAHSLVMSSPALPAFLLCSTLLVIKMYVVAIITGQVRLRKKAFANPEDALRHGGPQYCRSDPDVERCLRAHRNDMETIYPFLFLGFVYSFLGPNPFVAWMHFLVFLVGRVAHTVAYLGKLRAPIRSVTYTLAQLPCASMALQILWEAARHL
# Summary of the method: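 Microsomes from A549 cells treated 48 h with 1 ng/mL IL-1b, isolated by sonication and differential centrifugation (10,000×g 10 min, 174,000×g 1 h, 4 °C). Diluted in 0.1 M potassium phosphate pH 7.4 with 2.5 mM glutathione. Pre-incubated with compound or vehicle on ice, then 20 µM PGH2 added. PGE2 measured by RP-HPLC as % of DMSO control, mean S.E., n = 3–4.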
# [2] = biological target: T2, Prostaglandin G/H synthase 2 (Homo sapiens) (UniProt P35354); test: Inhibition of human COX2 at 10 uM preincubated for 5 mins measured after 5 mins
# T2 sequence (whole entry): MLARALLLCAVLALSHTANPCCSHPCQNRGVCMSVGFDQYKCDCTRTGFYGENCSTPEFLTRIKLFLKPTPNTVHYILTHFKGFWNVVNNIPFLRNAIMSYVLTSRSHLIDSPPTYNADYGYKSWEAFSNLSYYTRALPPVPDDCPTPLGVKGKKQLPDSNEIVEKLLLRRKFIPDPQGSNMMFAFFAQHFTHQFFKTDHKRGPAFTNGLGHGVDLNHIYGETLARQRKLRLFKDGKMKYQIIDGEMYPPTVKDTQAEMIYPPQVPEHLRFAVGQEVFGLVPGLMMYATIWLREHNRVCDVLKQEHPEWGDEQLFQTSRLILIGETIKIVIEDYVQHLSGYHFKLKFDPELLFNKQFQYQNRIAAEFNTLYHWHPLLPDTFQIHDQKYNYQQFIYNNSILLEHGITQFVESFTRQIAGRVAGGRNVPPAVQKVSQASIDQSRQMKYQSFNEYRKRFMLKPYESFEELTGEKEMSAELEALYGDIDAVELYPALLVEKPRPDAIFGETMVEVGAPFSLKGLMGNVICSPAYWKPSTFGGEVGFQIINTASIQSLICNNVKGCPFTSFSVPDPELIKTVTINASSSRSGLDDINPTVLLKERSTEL
# [3] = Cytotoxicity against human primary monocytes at 10 uM after 24 hrs by MTT assay; settings: monocyte
# [4] = biological target: T3, Polyunsaturated fatty acid lipoxygenase ALOX15 (Homo sapiens) (UniProt P16050); test: Inhibition of 15-lipoxygenase in A23187-stimulated human PMNL assessed as inhibition of 15-H(p)ETE formation preincubated 15 mins by RP-HPLC analysis
# T3 sequence (whole entry): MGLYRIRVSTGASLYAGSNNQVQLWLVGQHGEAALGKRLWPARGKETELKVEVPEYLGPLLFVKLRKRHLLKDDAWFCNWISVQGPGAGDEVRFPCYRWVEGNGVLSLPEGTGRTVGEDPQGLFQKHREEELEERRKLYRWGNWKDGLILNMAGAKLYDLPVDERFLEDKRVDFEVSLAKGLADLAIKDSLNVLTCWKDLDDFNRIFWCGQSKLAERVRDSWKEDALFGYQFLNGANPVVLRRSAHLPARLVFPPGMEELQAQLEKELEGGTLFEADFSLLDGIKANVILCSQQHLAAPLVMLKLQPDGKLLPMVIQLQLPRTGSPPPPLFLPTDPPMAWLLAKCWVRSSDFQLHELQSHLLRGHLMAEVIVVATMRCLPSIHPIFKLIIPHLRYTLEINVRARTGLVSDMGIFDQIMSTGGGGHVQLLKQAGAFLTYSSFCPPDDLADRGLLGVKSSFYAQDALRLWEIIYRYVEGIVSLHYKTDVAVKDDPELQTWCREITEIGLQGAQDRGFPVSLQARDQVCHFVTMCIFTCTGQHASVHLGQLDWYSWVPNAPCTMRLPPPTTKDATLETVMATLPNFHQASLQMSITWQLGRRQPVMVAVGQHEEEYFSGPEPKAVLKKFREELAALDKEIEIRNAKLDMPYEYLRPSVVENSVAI
# [5] = biological target: T4, Prostaglandin G/H synthase 1 (Ovis aries) (UniProt P05979); test: Inhibition of ovine COX1 at 10 uM preincubated for 5 mins measured after 5 mins
# T4 sequence (whole entry): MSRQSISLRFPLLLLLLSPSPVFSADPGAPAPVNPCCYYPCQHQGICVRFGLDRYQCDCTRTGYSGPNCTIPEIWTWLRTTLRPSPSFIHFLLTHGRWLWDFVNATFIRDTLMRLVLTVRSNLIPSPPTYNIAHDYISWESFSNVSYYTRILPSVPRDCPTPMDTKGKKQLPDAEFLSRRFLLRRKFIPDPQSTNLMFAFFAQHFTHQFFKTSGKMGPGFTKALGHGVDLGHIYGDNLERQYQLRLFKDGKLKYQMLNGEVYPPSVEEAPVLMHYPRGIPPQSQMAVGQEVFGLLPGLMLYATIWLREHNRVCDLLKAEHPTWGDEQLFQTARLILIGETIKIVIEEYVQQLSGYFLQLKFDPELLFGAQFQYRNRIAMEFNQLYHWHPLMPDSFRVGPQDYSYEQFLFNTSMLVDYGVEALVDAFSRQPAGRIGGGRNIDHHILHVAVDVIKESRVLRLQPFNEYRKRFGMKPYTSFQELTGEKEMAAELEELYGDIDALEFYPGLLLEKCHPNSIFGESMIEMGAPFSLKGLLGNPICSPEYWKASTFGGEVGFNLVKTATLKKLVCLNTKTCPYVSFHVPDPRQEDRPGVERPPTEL
# [6] = Inhibition of His-tagged human recombinant cPLA2alpha expressed in baculovirus infected insect sf9 cells assessed as inhibition of arachidonic acid formation after 1 hr by RP-HPLC analysis
# [7] = biological target: T5, Polyunsaturated fatty acid 5-lipoxygenase (Homo sapiens) (UniProt P09917); test: Inhibition of 5-lipoxygenase in A23187-stimulated human PMNL assessed as inhibition of 15-H(p)ETE formation preincubated 15 mins by RP-HPLC analysis
# T5 sequence (whole entry): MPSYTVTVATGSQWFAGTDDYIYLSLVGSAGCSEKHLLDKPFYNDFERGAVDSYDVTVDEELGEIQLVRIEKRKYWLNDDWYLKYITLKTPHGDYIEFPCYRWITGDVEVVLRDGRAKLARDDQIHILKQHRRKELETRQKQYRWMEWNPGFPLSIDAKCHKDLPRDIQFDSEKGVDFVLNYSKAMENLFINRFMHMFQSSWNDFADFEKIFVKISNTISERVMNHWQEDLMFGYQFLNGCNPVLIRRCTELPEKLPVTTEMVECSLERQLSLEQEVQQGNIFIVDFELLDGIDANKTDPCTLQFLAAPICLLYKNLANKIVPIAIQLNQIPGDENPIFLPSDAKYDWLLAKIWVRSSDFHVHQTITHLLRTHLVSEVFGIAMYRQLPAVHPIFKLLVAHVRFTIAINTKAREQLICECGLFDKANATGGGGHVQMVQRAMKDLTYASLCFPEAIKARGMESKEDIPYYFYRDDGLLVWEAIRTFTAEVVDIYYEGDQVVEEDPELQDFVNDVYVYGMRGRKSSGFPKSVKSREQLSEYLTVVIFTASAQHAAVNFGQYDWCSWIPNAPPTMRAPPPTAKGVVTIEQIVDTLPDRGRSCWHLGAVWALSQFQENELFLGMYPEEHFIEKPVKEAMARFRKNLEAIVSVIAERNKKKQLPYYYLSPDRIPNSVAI
# [8] = Cytotoxicity against mouse […] cells at 10 uM after 24 hrs by MTT assay
# [9] = biological target: T6, Polyunsaturated fatty acid lipoxygenase ALOX12 (Homo sapiens) (UniProt P18054); test: Inhibition of 12-lipoxygenase in A23187-stimulated human platelets assessed as reduction of 12(S)-H(P)ETE formation preincubated 15 mins by RP-HPLC analysis
# T6 sequence (whole entry): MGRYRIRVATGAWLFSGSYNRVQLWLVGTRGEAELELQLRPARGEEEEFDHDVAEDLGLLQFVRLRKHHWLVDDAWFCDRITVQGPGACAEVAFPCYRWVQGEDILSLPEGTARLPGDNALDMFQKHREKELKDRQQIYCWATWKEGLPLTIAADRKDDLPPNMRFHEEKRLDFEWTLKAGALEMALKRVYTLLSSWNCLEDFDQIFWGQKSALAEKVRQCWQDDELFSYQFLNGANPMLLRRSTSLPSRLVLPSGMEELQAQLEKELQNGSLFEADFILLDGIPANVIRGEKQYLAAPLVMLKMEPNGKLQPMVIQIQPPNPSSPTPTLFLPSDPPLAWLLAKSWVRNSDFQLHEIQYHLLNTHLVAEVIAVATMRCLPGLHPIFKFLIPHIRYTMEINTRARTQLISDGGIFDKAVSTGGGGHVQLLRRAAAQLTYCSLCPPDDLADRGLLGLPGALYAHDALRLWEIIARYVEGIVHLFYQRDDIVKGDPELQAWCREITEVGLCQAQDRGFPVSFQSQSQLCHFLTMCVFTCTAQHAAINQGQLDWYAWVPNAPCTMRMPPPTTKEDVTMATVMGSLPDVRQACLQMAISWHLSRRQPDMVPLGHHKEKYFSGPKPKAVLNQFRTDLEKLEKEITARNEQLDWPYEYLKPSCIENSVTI
# A549 [10] = test: Antiinflammatory activity in human A549 cells assessed as inhibition of IL-1beta-induced mPGES1 expression at 1 uM treated 30 mins prior to IL-1beta challenge measured after 48 hrs by Western blot analysis relative to control; type: functional, cell-based; summary of the method: as §1
smiles,measurement,setting,value
O=C1OC(O)C(c2ccc(C(=O)N3CCCC3)cc2)=C1Br (stereo not drawn),inhibition,A549 [1],inactive
O=C1OC(O)C(c2ccc(C(=O)NCc3ccccc3)cc2)=C1Br (stereo not drawn),IC50,Prostaglandin E synthase,5.6 µM
same,inhibition,A549 [1],inactive
O=C1OC(O)C(c2ccc(C(=O)Nc3ccccc3)cc2)=C1Br (stereo not drawn),inhibition,[2],inactive
same,Activity,[3],Non-toxic
same,inhibition,[4],inactive
same,inhibition,[5],inactive
same,IC50,Prostaglandin E synthase,0.9 µM
same,inhibition,[6],inactive
same,inhibition,A549 [1],inactive
same,inhibition,[7],22%
same,Activity,[8],Non-toxic
same,inhibition,[9],inactive
O=C1OC(O)C(c2ccc(C(=O)N3CCOCC3)cc2)=C1Br (stereo not drawn),inhibition,A549 [1],inactive
O=C1OC(O)C(c2cccc(C(=O)Nc3ccccc3)c2)=C1Br (stereo not drawn),inhibition,A549 [1],inactive
O=C1OC(O)C(c2cccc(C(=O)N3CCOCC3)c2)=C1Br (stereo not drawn),inhibition,A549 [1],inactive
O=C1OC(O)C(c2cccc(C(=O)N3CCCCC3)c2)=C1Br (stereo not drawn),inhibition,A549 [1],inactive
O=C1OC(O)C(c2cccc(C(=O)NCc3ccccc3)c2)=C1Br (stereo not drawn),inhibition,A549 [1],inactive
O=C1OC(O)C(c2cc3ccccc3s2)=C1Br (stereo not drawn),IC50,Prostaglandin E synthase,> 10 µM
O=C1OC(O)C(c2ccc(C(=O)N3CCCCC3)cc2)=C1Br (stereo not drawn),inhibition,A549 [1],inactive
O=C1OC(O)C(c2ccc(C(=O)N3CCNCC3)cc2)=C1Br (stereo not drawn),inhibition,A549 [1],inactive
O=C1OC(O)C(c2cccc(C(=O)N3CCCC3)c2)=C1Br (stereo not drawn),inhibition,A549 [1],inactive
C[C@@H]1C[C@H]2[C@@H]3CCC4=CC(=O)C=C[C@]4(C)[C@@]3(F)[C@@H](O)C[C@]2(C)[C@@]1(O)C(=O)CO,inhibition,A549 [10],Active
